A1 inh: inhibitors of the anti-apoptotic protein A1, read as caspase activation. MEF A1-2A-BIM cells, Caspase-Glo 3/7 luminescence, 3 h; percent of clofoctol response, vehicle zero. caspase activation, % (no concentration beside the values). 0.066% of 330,000 active. AID 2462;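 active means over half of replicate activation scores above 10%, or exactly half above 10 with the replicate mean above 10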
UPR CHOP act: activators of apoptotic arm of unfolded protein response (CHOP) | CHO-CHOP luciferase reporter, UPR activation, luminescence; percent of tunicamycin response over DMSO baseline | activation, % at 10 µM | 0.34% of 330,000 active | AID 449763;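 active means at 10 µM dose, activation of 40% or more, normalized to positive control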;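 further: 100% = tunicamycin at 10 µg/mL and 0% = DMSO alone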
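Assay system: CHO cells with stable CHOP pathway luciferase reporter; Buffer or medium: F12 plus 10% serum; Times: 16-18 h cell attachment, then 6 h compound exposure, 37 °C; Signal: luciferase luminescence; Read-out basis: percent activation relative to tunicamycin control; Control set: tunicamycin high control, DMSO low control.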
XBP1 UPR activ: activators of adaptive arm of unfolded protein response (XBP1); 0.33% of 330,000 active; CHO-XBP1 luciferase reporter, IRE1-XBP1 UPR activation, luminescence; percent of tunicamycin response, DMSO as zero; activation, % at 20 µM; AID 463104;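 active means versus positive control, 20 µM dose yields 30% or more activation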;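 further: 100% = tunicamycin at 10 µg/mL and 0% = DMSO only wells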
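Assay system: CHO-XBP1 luciferase reporter cells; Schedule: 6 h treatment, 37 °C; Detection: glow luminescence from Steady-Glo reagent; Benchmarks: high control tunicamycin 10 µg/mL final, low control DMSO vehicle only.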
CHOP inh: CHOP inhibition in unfolded protein response; CHO-K1 CHOP-promoter luciferase, tunicamycin-induced, 15-18 h; inhibition, % at 10 µM; 3.8% of 220,000 active;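 active means compounds that reduced the stress-induced luciferase reporter signal by more than about 70% of percent inhibition, limit read from the data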;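 further: 0% = tunicamycin plus vehicle and 100% = wells without tunicamycin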
CHOP confirm: confirmation of CHOP induction inhibitors; 45% of 2,100 active; CHO-CHOP promoter luciferase reporter, tunicamycin-induced, luminescence; AID 504437; shares compounds with CHOP inh; inhibition, % at 10 µM;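 active means mean of three repeat readings of reporter signal inhibition above a set limit, cut at about 70% in these data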;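 further: 0% = tunicamycin plus vehicle and 100% = wells lacking tunicamycin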
The depositor's hits bear a star; ? = inconclusive; / = not tested or not shown. The sample as a whole holds a higher share of hits than the screen did.

SMILES	A1 inh	UPR CHOP act	XBP1 UPR activ	CHOP inh	CHOP confirm
Cc1cc(NC(=O)c2ccccc2)nc2c1c(=O)oc1ccccc12	0	1	-5	9	/
Cc1ccc(NC(=O)c2cc(N3C(=O)C=CC3=O)ccc2N2CCOCC2)cc1Cl	15*	/	/	100*	-19
O=C(CCC(=O)N1CCN(S(=O)(=O)c2cccc(F)c2)CC1)c1cccs1	0	-1	2	5	/
Cc1cc(NC(=O)c2ccc(C)s2)n(-c2nc3ccccc3[nH]2)n1	0	3	6	-28	/
CCC1CCCCN1S(=O)(=O)c1ccc(C(=O)Nc2nnc(-c3ccccc3Cl)o2)cc1 (configuration not stated)	1	4	1	107*	102*
Cc1cc(C)c2c(NC(=O)CCl)nn(C)c2n1	1	1	3	24	/
Cc1[nH]c(C)c2c(=O)n(Cc3ccc(Cl)cc3)ncc12	1	-1	8	20	/
COc1ccc(/C=N/NC(=S)Nc2cccc(C(=O)O)c2)cc1OC	0	0	-3	2	/
Cc1sc2ncnc(SCC(=O)NC(C)(C)C)c2c1C	0	1	2	54	/
Cc1ccc(SCC(=O)Nc2ccc(-c3nc4ccccc4[nH]3)cc2)cc1	0	4	17	102*	6
COCCN(C(=O)Cc1coc2cc(C)c(C)cc12)c1c(N)n(Cc2ccccc2)c(=O)[nH]c1=O	0	1	-5	/	/
O=C(Nc1nnc(-c2ccc(Cl)cc2)o1)c1nc2ccccc2s1	0	0	0	104*	-7
CCN(CCO)c1ncnc2c1sc1nc(C(C)C)c3c(c12)CC(C)(C)OC3	0	0	13	99*	103*
Cc1csc(NC(=O)CSc2nnc(NC(=O)COc3ccccc3)s2)n1	1	1	-1	101*	1
CCSc1nnc([C@H](Cc2ccccc2)NC(=O)OC(C)(C)C)o1	0	2	-3	10	/
CC(CC(=O)N1CCc2ccccc21)c1ccccc1 (configuration not stated)	-1	6	1	58	/
Nc1nnnn1/N=C/c1cccc(OCc2ccccc2Cl)c1	-1	5	0	104*	51
COc1ccc2c(-c3cc4ccc(OCc5ccc(F)cc5)cc4oc3=O)cc(=O)oc2c1	9.6*	/	/	103*	51
CCCCCCn1c(-c2ccco2)nc2oc3cc(OC)ccc3c(=O)c2c1=O	0	0	2	96*	107*
Cc1cc(/C=N/n2cnnc2)c(C)n1-c1ccc(OCc2ccccc2F)cc1	0	4	0	111*	103*
Cc1ccc(-c2nc3cc(NS(=O)(=O)c4ccc(C)cc4)ccc3o2)cc1	1	0	1	105*	80*
CCSc1nc2ccccc2n1C(=O)/C=C/c1ccc(OC)c(OC)c1	1	3	-2	105*	114*
O=C(O)CCC(=O)N1N=C(c2ccco2)CC1c1ccco1 (configuration not stated)	0	0	-6	/	/
CCOC(=O)c1c(CSc2ccccc2)oc2ccc(O)cc12	1	0	8	105*	14
COc1ccc(-c2nc(N)n(C(=O)Cc3ccccc3)n2)cc1	0	1	0	49	/
SMILES	A1 inh	UPR CHOP act	XBP1 UPR activ	CHOP inh	CHOP confirm
Cc1ccc(C(=O)NNC(=S)NC(=O)c2ccc(Cl)cc2Cl)cc1	0	0	5	98*	8
COc1ccccc1NC(=O)c1c(Nc2ccccc2F)sc(C(=O)Nc2cccc(Cl)c2)c1N	0	5	3	108*	63
CCCc1cc(C(=O)Cc2ccc(F)cc2)c(O)cc1O	1	-1	1	100*	122*
CCN(CC)c1ccc2c(c1)oc(=O)c1c(Cl)cc(=O)oc12	?	24	-7	108*	26
COc1cc(/C=N/NC(=O)Cn2nc([N+](=O)[O-])cc2C)cc(Br)c1OCc1ccccc1	0	0	14	36	/
Cc1ccc(C)c(NC(=S)N(C)CCc2ccccn2)c1	0	0	-1	-2	/
CCCNc1nc(OCC(F)(F)F)nc(OCC(F)(F)F)n1	-1	-1	0	16	/
